Results reported in ChEMBL document CHEMBL4428066, “Small Molecule Reversible Inhibitors of Bruton's Tyrosine Kinase (BTK): Structure-Activity Relationships Leading to the Identification of 7-(2-Hydroxypropan-2-yl)-4-[2-methyl-3-(4-oxo-3,4-dihydroquinazolin-3-yl)phenyl]-9H-carbazole-1-carboxamide (BMS-935177)” (J Med Chem, 2016).
In brackets after ≈: the same amount, converted by molar mass. Activity calls are given as the source filed them. No cut-off for these calls is given here.

Tests used:
Mus musculus [1] = test: Antiarthritic activity in DBA/1 mouse model of collagen-induced arthritis inflammation assessed as inhibition of bone resorption end points dosed daily and orally beginning on day of primary immunization by micro-CT analysis; assay type: functional, organism-based
[2] = molecular target: Tyrosine-protein kinase BTK (Mus musculus, UniProt P35991); test: Inhibition of BTK in mouse whole blood assessed as suppression of BCR/anti-IgM stimulated CD69 surface expression on B cells after 18 hrs by FACS analysis; assay type: tissue-based
Chain of Tyrosine-protein kinase BTK (P35991 whole entry): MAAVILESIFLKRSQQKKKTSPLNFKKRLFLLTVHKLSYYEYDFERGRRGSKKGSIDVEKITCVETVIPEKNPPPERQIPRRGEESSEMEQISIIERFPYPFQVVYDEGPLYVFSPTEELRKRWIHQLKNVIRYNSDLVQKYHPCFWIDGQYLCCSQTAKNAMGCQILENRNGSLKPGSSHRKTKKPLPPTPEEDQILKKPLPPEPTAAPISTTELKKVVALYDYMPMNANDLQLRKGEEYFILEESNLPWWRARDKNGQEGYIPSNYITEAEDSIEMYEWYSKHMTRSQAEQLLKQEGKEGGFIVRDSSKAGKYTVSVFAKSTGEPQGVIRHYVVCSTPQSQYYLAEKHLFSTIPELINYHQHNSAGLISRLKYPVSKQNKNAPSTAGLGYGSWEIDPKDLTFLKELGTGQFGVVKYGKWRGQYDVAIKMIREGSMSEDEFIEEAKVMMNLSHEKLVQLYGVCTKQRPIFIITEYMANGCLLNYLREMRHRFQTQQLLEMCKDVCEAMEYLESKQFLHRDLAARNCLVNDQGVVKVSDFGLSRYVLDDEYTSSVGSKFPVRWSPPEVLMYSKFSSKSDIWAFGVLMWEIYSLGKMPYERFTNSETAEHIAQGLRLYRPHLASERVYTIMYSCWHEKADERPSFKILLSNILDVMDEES
In short: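 Mouse whole blood stimulated through the BCR; CD69 on the B-cell surface read by FACS with gating on B cells. IC50 reported as mean ± standard deviation of three determinations.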

[3] = Solubility of the compound in fed state simulated intestinal fluid; assay type: physicochemical
[4] = Volume of distribution in steady state in cynomolgus monkey at 2 mg/kg, iv through bolus administration after 0.167 to 48 hrs by LC/MS/MS analysis; assay type: ADME, organism-based, Macaca fascicularis; details: in vivo, read-out: Vdss
Cytochrome P450 2C9 = Cytochrome P450 2C9 (Homo sapiens, UniProt P11712); test: Inhibition of human liver microsomes CYP2C9 after 30 mins in presence of NADPH; assay type: ADME
Chain of Cytochrome P450 2C9 (P11712 whole entry): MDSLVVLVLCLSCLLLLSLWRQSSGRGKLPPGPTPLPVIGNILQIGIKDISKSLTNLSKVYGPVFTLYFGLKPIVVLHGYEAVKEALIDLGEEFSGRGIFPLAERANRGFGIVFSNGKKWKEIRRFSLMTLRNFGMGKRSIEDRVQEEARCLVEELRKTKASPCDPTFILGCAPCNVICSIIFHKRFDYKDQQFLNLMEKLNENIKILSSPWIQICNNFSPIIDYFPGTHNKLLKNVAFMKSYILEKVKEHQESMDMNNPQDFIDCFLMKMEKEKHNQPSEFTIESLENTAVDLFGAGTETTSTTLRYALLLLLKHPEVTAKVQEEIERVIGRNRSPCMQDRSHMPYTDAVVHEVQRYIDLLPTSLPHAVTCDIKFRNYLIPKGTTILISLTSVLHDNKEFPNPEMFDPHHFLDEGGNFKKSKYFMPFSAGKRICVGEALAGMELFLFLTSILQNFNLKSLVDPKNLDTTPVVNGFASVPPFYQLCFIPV

Mus musculus [5] = test: Antiarthritic activity in DBA/1 mouse model of collagen-induced arthritis inflammation assessed reduction in disease severity at 10 mg/kg, po dosing daily starting on day of primary immunization; assay type: functional; design: scale not given: the % may be the effect or the level left
[6] = Cmax in Beagle dog plasma at 2 mg/kg, administered through oral gavage after 0.25 to 48 hrs by LC/MS/MS analysis; assay type: ADME, organism-based, Canis lupus familiaris; design: dose 2 mg/kg, route oral
[7] = molecular target: High affinity nerve growth factor receptor (Homo sapiens, UniProt P04629); test: Inhibition of partial length human TRKA expressed in mammalian system
Chain of High affinity nerve growth factor receptor (P04629 whole entry): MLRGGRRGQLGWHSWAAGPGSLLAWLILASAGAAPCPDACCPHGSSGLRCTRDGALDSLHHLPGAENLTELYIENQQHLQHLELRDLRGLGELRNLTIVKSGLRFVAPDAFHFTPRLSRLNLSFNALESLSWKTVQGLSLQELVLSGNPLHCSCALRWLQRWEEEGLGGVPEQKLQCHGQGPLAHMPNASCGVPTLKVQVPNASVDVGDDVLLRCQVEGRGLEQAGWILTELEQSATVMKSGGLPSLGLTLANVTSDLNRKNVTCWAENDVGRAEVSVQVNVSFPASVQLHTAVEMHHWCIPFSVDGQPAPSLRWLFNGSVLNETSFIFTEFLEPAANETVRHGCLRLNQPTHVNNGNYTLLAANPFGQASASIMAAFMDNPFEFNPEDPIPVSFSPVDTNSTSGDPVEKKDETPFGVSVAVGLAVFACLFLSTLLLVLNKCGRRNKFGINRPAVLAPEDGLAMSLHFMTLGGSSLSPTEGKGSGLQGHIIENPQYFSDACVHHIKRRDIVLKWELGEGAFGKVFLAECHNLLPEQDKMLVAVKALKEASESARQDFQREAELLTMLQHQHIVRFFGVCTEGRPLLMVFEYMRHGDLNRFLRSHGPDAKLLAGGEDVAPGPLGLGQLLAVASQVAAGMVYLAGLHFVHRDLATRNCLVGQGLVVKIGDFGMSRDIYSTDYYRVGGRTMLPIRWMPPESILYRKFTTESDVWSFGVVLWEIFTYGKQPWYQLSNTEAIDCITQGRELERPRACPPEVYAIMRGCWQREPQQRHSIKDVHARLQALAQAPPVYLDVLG

Mus musculus [8] = test: Antiarthritic activity in po dosed CIA DBA/1 mouse model assessed as reduction of disease severity after 21 days; assay type: functional, organism-based
[9] = Cmax in Balb/C mouse at 10 mg/kg, po; assay type: ADME, organism-based; design: dose 10 mg/kg, route oral; details: in vivo
In short: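 Male Balb/C mice dosed orally once at 10 mg/kg in PEG300/TPGS/ethanol (90/5/5 v/v/v).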

[10] = molecular target: Cytoplasmic tyrosine-protein kinase BMX (Homo sapiens, UniProt P51813); test: Inhibition of full length human BMX expressed in bacterial system
[11] = Passive permeability from basolateral to apical side in human Caco2 cells; assay type: ADME, cell-based; details: Caco-2, read-out: permeability
Mus musculus [12] = test: Antiarthritic activity in DBA/1 mouse model of collagen-induced arthritis inflammation assessed as reduction of disease severity at 30 mg/kg, qd administered through oral gavage dosed after day 21 booster immunization; assay type: functional, organism-based
[13] = Tmax in Beagle dog plasma at 2 mg/kg, administered through oral gavage after 0.25 to 48 hrs by LC/MS/MS analysis; assay type: ADME, organism-based, Canis lupus familiaris
Cytochrome P450 1A2 = Cytochrome P450 1A2 (Homo sapiens, UniProt P05177); test: Inhibition of human liver microsomes CYP1A2 after 30 mins in presence of NADPH; assay type: ADME
Chain of Cytochrome P450 1A2 (P05177 whole entry): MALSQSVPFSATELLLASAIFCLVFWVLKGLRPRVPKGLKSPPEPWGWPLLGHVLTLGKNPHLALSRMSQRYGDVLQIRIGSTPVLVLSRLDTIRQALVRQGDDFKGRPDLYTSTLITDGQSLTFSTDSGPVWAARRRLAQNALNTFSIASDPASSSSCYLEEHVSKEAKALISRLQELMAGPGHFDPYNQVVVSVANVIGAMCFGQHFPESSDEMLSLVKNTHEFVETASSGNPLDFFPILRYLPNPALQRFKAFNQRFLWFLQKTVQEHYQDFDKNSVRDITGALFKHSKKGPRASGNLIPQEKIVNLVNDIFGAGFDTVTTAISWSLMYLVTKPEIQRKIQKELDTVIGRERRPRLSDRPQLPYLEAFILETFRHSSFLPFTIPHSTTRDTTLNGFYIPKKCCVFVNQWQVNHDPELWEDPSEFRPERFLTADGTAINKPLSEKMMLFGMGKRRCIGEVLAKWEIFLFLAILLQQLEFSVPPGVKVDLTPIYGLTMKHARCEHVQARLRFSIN

Mus musculus [14] = test: Antiarthritic activity in DBA/1 mouse model of collagen-induced arthritis inflammation assessed reduction in disease severity at 20 to 30 mg/kg, po dosing daily starting on day of primary immunization; assay type: functional; design: scale not given: the % may be the effect or the level left
[15] = AUC in Sprague-Dawley rat plasma at 5 mg/kg, administered through oral gavage by LC/MS/MS analysis; assay type: ADME, organism-based
[16] = Oral bioavailability in Sprague-Dawley rat at 5 mg/kg by LC/MS/MS analysis; assay type: ADME, organism-based; details: in vivo
Mus musculus [17] = test: Antiarthritic activity in DBA/1 mouse model of collagen-induced arthritis inflammation assessed as protection against fusion of small bones dosed daily and orally beginning on day of primary immunization by microcomputed tomography imaging analysis; assay type: functional, organism-based
[18] = Permeability of the compound at pH 7.4 by PAMPA; assay type: ADME; details: read-out: permeability
[19] = Tmax in Sprague-Dawley rat plasma at 5 mg/kg, administered through oral gavage by LC/MS/MS analysis; assay type: ADME, organism-based
[20] = molecular target: Tyrosine-protein kinase Lck (Homo sapiens, UniProt P06239); test: Inhibition of partial length human LCK expressed in bacterial system
[21] = molecular target: Tyrosine-protein kinase Tec (Homo sapiens, UniProt P42680); test: Inhibition of partial length human TEC expressed in bacterial system
Chain of Tyrosine-protein kinase Tec (P42680 whole entry): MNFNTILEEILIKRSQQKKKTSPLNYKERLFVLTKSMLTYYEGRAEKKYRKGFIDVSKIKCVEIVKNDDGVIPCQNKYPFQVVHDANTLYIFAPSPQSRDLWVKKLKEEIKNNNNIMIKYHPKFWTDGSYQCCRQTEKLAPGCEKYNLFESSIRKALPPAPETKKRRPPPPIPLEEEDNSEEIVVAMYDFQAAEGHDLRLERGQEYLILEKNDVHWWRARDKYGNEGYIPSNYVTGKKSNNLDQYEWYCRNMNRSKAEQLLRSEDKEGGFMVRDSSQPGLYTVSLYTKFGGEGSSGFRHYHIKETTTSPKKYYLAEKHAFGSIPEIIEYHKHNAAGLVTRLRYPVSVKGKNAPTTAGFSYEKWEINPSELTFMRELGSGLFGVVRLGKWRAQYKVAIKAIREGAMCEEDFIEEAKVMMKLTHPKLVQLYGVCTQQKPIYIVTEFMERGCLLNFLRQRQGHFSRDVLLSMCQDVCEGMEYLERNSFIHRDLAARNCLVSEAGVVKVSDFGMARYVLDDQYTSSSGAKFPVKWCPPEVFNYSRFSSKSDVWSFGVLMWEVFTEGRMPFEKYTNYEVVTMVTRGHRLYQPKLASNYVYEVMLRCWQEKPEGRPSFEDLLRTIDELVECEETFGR

[22] = molecular target: BDNF/NT-3 growth factors receptor (Homo sapiens, UniProt Q16620); test: Inhibition of partial length human TRKB expressed in mammalian system
Chain of BDNF/NT-3 growth factors receptor (Q16620 whole entry): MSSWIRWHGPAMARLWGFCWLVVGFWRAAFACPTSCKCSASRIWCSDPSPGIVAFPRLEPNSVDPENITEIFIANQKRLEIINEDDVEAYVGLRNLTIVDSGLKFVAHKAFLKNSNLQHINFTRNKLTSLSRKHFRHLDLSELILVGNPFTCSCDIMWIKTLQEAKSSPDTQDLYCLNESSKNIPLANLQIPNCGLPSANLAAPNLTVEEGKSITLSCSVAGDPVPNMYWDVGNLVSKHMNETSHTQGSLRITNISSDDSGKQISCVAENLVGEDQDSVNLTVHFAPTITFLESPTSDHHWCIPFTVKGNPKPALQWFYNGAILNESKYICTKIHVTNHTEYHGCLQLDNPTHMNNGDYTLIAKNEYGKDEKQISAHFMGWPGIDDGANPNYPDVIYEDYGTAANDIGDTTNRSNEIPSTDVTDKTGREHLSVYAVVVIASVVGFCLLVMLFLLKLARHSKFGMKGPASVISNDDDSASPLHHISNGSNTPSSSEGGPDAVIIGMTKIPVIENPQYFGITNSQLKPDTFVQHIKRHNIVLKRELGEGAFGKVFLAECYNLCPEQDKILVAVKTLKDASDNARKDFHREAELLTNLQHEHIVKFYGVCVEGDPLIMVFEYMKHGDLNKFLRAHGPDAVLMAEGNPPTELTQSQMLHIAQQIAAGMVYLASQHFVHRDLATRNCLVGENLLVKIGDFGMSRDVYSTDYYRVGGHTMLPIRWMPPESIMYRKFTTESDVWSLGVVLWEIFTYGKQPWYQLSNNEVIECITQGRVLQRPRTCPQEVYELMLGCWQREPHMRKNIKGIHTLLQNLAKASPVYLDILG

[23] = AUC in Beagle dog plasma at 2 mg/kg, administered through oral gavage after 0.25 to 48 hrs by LC/MS/MS analysis; assay type: ADME, organism-based, Canis lupus familiaris; design: time 0.25-48 hr, dose 2 mg/kg, route oral
Mus musculus [24] = test: Time required for plasma concentration to reach above in vitro BCR/IgM/IgG-stimulated CD69 expression mouse whole blood IC50 in DBA/1 mouse CIA model at 20 mg/kg administered daily through oral gavage starting on day of primary immunization; assay type: ADME, organism-based; details: in vivo
[25] = Plasma clearance in Sprague-Dawley rat at 2 mg/kg, iv through bolus administration by LC/MS/MS analysis; assay type: ADME, organism-based
[26] = Volume of distribution in steady state in Beagle dog at 2 mg/kg, iv through bolus administration after 0.167 to 48 hrs by LC/MS/MS analysis; assay type: ADME, organism-based, Canis lupus familiaris; details: in vivo, read-out: Vdss
Mus musculus [27] = test: Time required for plasma concentration to reach above in vitro BCR-stimulated CD69 expression IC50 in Balb/C mouse KLH antibody response model at 5 to 45 mg/kg, po qd for 14 days; assay type: ADME, organism-based; details: in vivo, 336 h
[28] = Oral bioavailability in mouse at 5 mg/kg after 0.25 to 24 hrs by LC/MS/MS analysis; assay type: ADME, organism-based; details: in vivo
[29] = Volume of distribution in steady state in mouse at 2 mg/kg, iv through bolus administration after 0.05 to 24 hrs by LC/MS/MS analysis; assay type: ADME, organism-based; details: in vivo, read-out: Vdss
Salmonella typhimurium = test: Mutagenic activity in Salmonella typhimurium by AMES test; assay type: toxicity, organism-based; details: salmonella enterica subsp. enterica serovar typhimurium
[30] = molecular target: Tyrosine-protein kinase TXK (Homo sapiens, UniProt P42681); test: Inhibition of partial length human TXK expressed in bacterial system
Chain of Tyrosine-protein kinase TXK (P42681 whole entry): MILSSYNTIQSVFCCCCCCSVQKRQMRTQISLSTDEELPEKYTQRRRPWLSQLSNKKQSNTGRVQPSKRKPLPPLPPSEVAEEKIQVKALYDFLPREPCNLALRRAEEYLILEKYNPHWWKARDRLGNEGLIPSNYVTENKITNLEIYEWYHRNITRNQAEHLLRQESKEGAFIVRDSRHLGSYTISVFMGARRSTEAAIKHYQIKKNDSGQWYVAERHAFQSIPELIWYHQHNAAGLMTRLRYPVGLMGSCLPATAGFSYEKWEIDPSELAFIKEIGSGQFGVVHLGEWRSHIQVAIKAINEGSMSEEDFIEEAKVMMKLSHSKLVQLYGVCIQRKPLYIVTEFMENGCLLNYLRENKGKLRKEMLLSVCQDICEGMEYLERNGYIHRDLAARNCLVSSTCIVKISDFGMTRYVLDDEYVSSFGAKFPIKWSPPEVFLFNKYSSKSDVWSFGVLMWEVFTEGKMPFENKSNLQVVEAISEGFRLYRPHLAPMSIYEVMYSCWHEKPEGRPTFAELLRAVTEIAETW

[31] = AUC in mouse plasma at 5 mg/kg, administered through oral gavage after 0.25 to 24 hrs by LC/MS/MS analysis; assay type: ADME, organism-based; design: time 0.25-24 hr, dose 5 mg/kg, route oral
Mus musculus [32] = test: Antiarthritic activity in DBA/1 mouse model of collagen-induced arthritis inflammation assessed as protection against pitting dosed daily and orally beginning on day of primary immunization by microcomputed tomography imaging analysis; assay type: functional, organism-based
[33] = Protein binding in mouse serum; assay type: ADME, cell-free; details: read-out: PB
Mus musculus [34] = test: Time required for plasma concentration to reach above in vitro BCR/IgM/IgG-stimulated CD69 expression mouse whole blood IC50 in DBA/1 mouse CIA model at 10 mg/kg administered daily through oral gavage starting on day of primary immunization; assay type: ADME, organism-based; details: in vivo
Cytochrome P450 3A4 = Cytochrome P450 3A4 (Homo sapiens, UniProt P08684); test: Inhibition of human liver microsomes CYP3A4 after 30 mins in presence of NADPH; assay type: ADME
Chain of Cytochrome P450 3A4 (P08684 whole entry): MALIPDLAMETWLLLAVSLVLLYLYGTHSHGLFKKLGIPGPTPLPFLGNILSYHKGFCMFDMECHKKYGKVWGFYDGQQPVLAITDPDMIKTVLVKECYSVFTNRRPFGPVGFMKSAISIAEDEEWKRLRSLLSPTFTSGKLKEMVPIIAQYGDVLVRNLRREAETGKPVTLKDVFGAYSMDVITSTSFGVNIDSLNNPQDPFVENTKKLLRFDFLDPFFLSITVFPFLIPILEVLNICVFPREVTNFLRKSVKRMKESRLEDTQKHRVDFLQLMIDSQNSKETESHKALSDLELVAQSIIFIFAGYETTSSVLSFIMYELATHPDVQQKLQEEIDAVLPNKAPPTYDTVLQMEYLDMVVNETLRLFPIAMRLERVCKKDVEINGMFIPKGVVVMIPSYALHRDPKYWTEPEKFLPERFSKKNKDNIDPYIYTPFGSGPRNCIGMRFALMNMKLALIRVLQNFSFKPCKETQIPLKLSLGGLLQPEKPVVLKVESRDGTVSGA

Cytochrome P450 2C8 = Cytochrome P450 2C8 (Homo sapiens, UniProt P10632); test: Inhibition of human liver microsomes CYP2C8 after 30 mins in presence of NADPH; assay type: ADME
[35] = Passive permeability from apical to basolateral side in human Caco2 cells; assay type: ADME, cell-based; details: Caco-2, read-out: permeability
[36] = Permeability of the compound at pH 5.5 by PAMPA; assay type: ADME; details: read-out: permeability

IC50 [2]: 2060 nM
solubility [3]: 60 µg/mL (≈ 119 µM)
Vd [4]: 1.6 L/kg
IC50 (Cytochrome P450 2C9): > 8000 nM
Cmax [6]: 1.2 µM
IC50 [7]: 30 nM
Cmax [9]: 8.96 µM
IC50 [10]: 24 nM
Papp B→A [11]: 12.2 ×10⁻⁶ cm/s
Tmax [13]: 1.6 h
IC50 (Cytochrome P450 1A2): > 40000 nM
AUC [15]: 21.2 µM·h
bioavailability [16]: 84%
Papp [18]: 102 ×10⁻⁶ cm/s
Tmax [19]: 5 h
IC50 [20]: 150 nM
IC50 [21]: 13 nM
IC50 [22]: 100 nM
AUC [23]: 14.2 µM·h
Time (Mus musculus [24]): 20 h
clearance [25]: 6.4 mL/min/kg
Vd [26]: 3.2 L/kg
Time (Mus musculus [27]): 5 h
bioavailability [28]: 94%
Vd [29]: 1.7 L/kg
IC50 [30]: 180 nM
AUC [31]: 30.8 µM·h
fraction unbound [33]: 0.01
Time (Mus musculus [34]): 12 h
IC50 (Cytochrome P450 3A4): > 40000 nM
IC50 (Cytochrome P450 2C8): > 8000 nM
Papp A→B [35]: < 1.5 ×10⁻⁶ cm/s
Papp [36]: 87.6 ×10⁻⁶ cm/s
SMILES: Cc1c(-c2ccc(C(N)=O)c3[nH]c4cc(C(C)(C)O)ccc4c23)cccc1-n1cnc2ccccc2c1=O
Activity (Mus musculus [1]): Active
Activity (Mus musculus [5]): 40%
Activity (Mus musculus [8]): Dose-dependent effect
Activity (Mus musculus [12]): Active
Activity (Mus musculus [14]): 85 - 90%
Activity (Mus musculus [17]): Dose-dependent effect
Activity (Salmonella typhimurium): Non-Toxic
Activity (Mus musculus [32]): Dose-dependent effect
